High-throughput results (PubChem)
Hits are enriched below; roughly 4.6% of the tested compounds scored in any of these assays.
OX1R antag-1: human HCRTR1 antagonism. CHO/OX1R cells, Fluo-8 calcium fluorescence, orexin A. inhibition, % at 5 µM. 0.43% of 330,000 active. AID 434989;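 active = inhibition above its plate's threshold, mean inhibition of all tested compounds on the plate plus 3 SD, cut at about 37% in these data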
OX1R antag-2: blocks the human orexin 1 receptor | O43613 | OX1R-expressing cells, FRET antagonist read-out | inhibition, % at 6.6 µM | 1.8% of 330,000 active | AID 485270; in the data active = inhibition mostly above about 38%, no sharp cut-off; inactive = mostly below about 40%
TAAR1 antagonist: antagonists of human TAAR1 | Q96RJ0 | CHO RD-HGA16 TAAR1, Fluo-8 calcium fluorescence, antagonist | inhibition, % at 3 µM | 1.5% of 360,000 active | AID 624466;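 active = inhibition above a per-plate cutoff, the mean inhibition of test compounds on that plate plus 3 SD, cut at about 49% in these data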
Target sequence (Q96RJ0 whole entry, looked up): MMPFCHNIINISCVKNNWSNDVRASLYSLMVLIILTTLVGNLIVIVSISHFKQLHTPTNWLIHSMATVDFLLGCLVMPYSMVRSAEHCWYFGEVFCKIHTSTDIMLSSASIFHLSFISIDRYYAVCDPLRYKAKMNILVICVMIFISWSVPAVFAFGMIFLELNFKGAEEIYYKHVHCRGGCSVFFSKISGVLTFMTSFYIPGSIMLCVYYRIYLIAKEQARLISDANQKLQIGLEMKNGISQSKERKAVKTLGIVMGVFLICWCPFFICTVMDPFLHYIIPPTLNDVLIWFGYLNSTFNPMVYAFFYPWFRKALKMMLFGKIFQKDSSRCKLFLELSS
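Test system: hTAAR1-expressing CHO RD-HGA16 cells, Gα16-coupled; Probe or stimulus: EC80 β-phenethylamine stimulus; Compound dosing: single nominal final test compound concentration of 3 µM; Timing: 140 s kinetic read after compound, 140 s after agonist; Signal: Fluo-8 calcium-sensitive fluorescence; Measure: % inhibition of agonist calcium response; Controls: DMSO and EC80 PEA controls.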
CHO parental Ca: signal in parental CHO cells, OX1R antagonist counter-screen; parental CHO-K1, ATP-induced calcium, Fluo-8 fluorescence; inhibition, % at 5.6 µM; 0.63% of 330,000 active;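 active = inhibition above that plate's mean sample inhibition plus 3 SD, cut at about 26% in these data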
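Test system: parental CHO cells; detection: calcium-sensitive Fluo-8 fluorescence; evaluation: percent inhibition of calcium signal; also added: ATP as calcium-mobilizing challenge; repeats: one well per compound; control set: ATP-challenged DMSO wells low, unchallenged DMSO wells high; compound: single nominal dose of 5.6 µM per compound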
GPR7 antag: antagonists of human GPR7 (neuropeptides B/W receptor 1); AID 1861; 1.1% of 290,000 active; P48145; inhibition, % at 4.4 µM; GPR7-expressing cells, fluorescence antagonist assay; in the data active = inhibition above about 16%, passing the limit was not always enough;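 also: cells stimulated with the agonist NPW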
Target sequence (P48145 whole entry, looked up): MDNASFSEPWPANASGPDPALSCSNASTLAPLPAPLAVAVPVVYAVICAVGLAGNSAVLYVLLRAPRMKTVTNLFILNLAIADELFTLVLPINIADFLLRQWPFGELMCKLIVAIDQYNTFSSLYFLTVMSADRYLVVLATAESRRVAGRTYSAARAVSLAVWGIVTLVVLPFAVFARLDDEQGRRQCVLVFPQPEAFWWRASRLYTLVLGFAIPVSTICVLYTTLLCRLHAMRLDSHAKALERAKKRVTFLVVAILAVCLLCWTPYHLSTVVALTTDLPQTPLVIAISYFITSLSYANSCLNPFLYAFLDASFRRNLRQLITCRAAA
TAAR1 agonist: agonists of human TAAR1; 0.99% of 360,000 active; AID 624467; activation, % at 3 µM; CHO RD-HGA16 TAAR1, Fluo-8 calcium fluorescence; vehicle wells 0%, saturating PEA agonist 100%; Q96RJ0;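 active = activation above the mean activation of all test compounds in the run plus 3 SD, cut at about 38% in these data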
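System: CHO-derived RD-HGA16 cells with stable Gα16 and human TAAR1. Times: 17-24 h plating, Fluo-8 75 min 37 °C, 30 min RT. Measured by: calcium-sensitive Fluo-8 signal, excitation 470-495, emission 515-575 nm. Read-out basis: % activation relative to PEA EC100 response. Control set: DMSO and PEA EC100. Repeats: no replicates (n 1).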
Large screens that a line does not name were inactive.

CCN1CCN(c2ncnc3c2cnn3-c2ccccc2)CC1	none
C/C(=N\Nc1ccc([N+](=O)[O-])cc1)c1ccc(O)cc1	TAAR1 antagonist 55
O=C(Nc1ccc2c(c1)OCO2)c1c(Cl)nc2sccn12	OX1R antag-2 58.1
Cc1c(C(=O)O)cccc1-c1ccc(/C=N/Nc2ccc(Br)cc2)o1	TAAR1 antagonist 59
CC(SCc1ccccc1)C(=O)N/N=C/c1ccc(OCC(=O)NCc2ccco2)cc1 (stereo unspecified)	OX1R antag-2 56
CCOc1cc(/C=N/NC(=O)c2cccc([N+](=O)[O-])c2)ccc1OS(=O)(=O)c1ccccc1	TAAR1 antagonist 52.4
CC(C)CCN1CCN(Cc2cccc3cccnc23)CC1CCO (stereo unspecified)	none
O=C(NNc1c2ccccc2nc2ccccc12)C(O)c1ccccc1 (stereo unspecified)	OX1R antag-2 71
CN(C)CCCN(C(=O)c1ccc([N+](=O)[O-])s1)c1nc2cc3c(cc2s1)OCCO3	OX1R antag-2 78.2
COc1ccc(N=C2SC(CC(=O)Nc3ccccc3)C(=O)N2CCc2ccccn2)cc1 (stereo unspecified)	OX1R antag-2 69.2
O=C(COC(=O)c1ccc(O)cc1)Nc1ccc(Cl)cc1	TAAR1 agonist 41.4
COc1cccc(-c2ccc3c(c2)N(Cc2cccc(F)c2)C(=O)C(C)S3)c1 (stereo unspecified)	none (no result: OX1R antag-1, OX1R antag-2, CHO parental Ca, GPR7 antag)
O=C(CNC(=O)c1ccc(Cl)cc1)OCCN1C(=O)c2ccccc2C1=O	none (no result: GPR7 antag)
Cc1ccc(OCC(=O)N2CCc3ccccc3C2)c(C)c1	TAAR1 agonist 42
CCOc1ccc(N(CC(=O)Nc2cccc(Cl)c2)S(=O)(=O)c2c(C)noc2C)cc1	CHO parental Ca 39.6
FC(F)Sc1ccc(NC(=S)N2CCN(c3ccccn3)CC2)cc1	none (no result: OX1R antag-1, OX1R antag-2, CHO parental Ca)
O=C(O)c1ccc(NC(=O)c2cn(-c3ccccc3)nc2-c2cccc(Cl)c2)cc1	TAAR1 antagonist 52
O=C(COCc1ccccc1)N[C@@H](Cc1ccc(O)cc1)C(=O)O	none
CCn1c(C)c(C(C)=O)c(N2CCN(C(c3ccccc3)c3ccccc3)CC2)nc1=S	TAAR1 antagonist 50.3
Cc1ccc(C(=O)Nc2ccc(Cc3ccncc3)cc2)cc1[N+](=O)[O-]	TAAR1 antagonist 60
C=CCn1c(=N)c(C(=O)OCC)cc2c(=O)n3cccc(C)c3nc21	OX1R antag-2 110 (no result: TAAR1 antagonist, TAAR1 agonist)
COc1ccc(/C=N/NC(=O)c2ccccc2OC)cc1COc1ccccc1[N+](=O)[O-]	TAAR1 antagonist 51
CCOC(=O)N1CCC(NC(=O)CCC(=O)N2CCOc3ccc(C)cc32)CC1	none
CCOC(=O)Cn1nc(-c2ccccc2)c2cnc3ccc(C)cc3c21	TAAR1 antagonist 49
Nc1ncnc(Sc2ccc(Cl)cc2)c1[N+](=O)[O-]	none
CCN(CC)S(=O)(=O)c1ccc(=O)n(CC(=O)N2Cc3ccccc3CC2C(N)=O)c1 (stereo unspecified)	none (no result: OX1R antag-1, OX1R antag-2, CHO parental Ca, GPR7 antag)
CC(=O)Nc1ccc(NC(=O)CSc2nnc3ccc(-c4cccnc4)nn23)cc1	OX1R antag-2 49.9 (no result: GPR7 antag)
O=C(NNC(=O)c1ccccc1O)c1ccc(-c2ccc([N+](=O)[O-])cc2)o1	OX1R antag-2 55 (no result: GPR7 antag)
Brc1ccc(NC(c2ccccc2)c2ccncc2)cc1 (stereo unspecified)	none
Cc1cc(C)nc(-n2nc(C)cc2NC(=O)c2cc3ccccc3oc2=O)n1	none (no result: GPR7 antag)
CCOC(=O)N1CCN(C(=O)c2cn(-c3ccc(C)c(C)c3)c(=O)c3ccccc23)CC1	GPR7 antag 74.7 (no result: OX1R antag-1, OX1R antag-2, CHO parental Ca)
Cc1nn(-c2ccccc2)c2sc(-c3n[nH]c(=S)o3)cc12	OX1R antag-2 41
O=C1COc2ccc(C(=O)COC(=O)c3sc4ccccc4c3Cl)cc2N1	none
COC(=O)CSc1nc(-c2ccccc2)nc2ccc(F)cc12	none
O=C(c1ccc(=O)[nH]c1)N1CCCc2ccccc21	none
O=C(CNc1ccc2ccccc2c1)N/N=C/c1ccc([N+](=O)[O-])o1	OX1R antag-2 46, CHO parental Ca 41
CCn1nc(C(=O)Nc2cccc(S(=O)(=O)N3CCCC3)c2)c2ccccc2c1=O	none (no result: GPR7 antag)
O=C(Nc1ccncc1)Nc1cccc(Cl)c1Cl	none (no result: OX1R antag-1, OX1R antag-2, CHO parental Ca)
CC(=O)c1cccc(NC(=O)c2cccc3c(-c4cnn(C)c4)coc23)c1	TAAR1 antagonist 55 (no result: OX1R antag-1, OX1R antag-2, CHO parental Ca, GPR7 antag)
Cc1c(OCC(=O)NCCCN2CCOCC2)ccc2c(-c3ccccc3)cc(=O)oc12	none
Cc1cc2c(Nc3ccccc3)ncnc2s1	none
CN(c1ccccc1)S(=O)(=O)c1cccc(NC(=O)Cn2cnc3ccccc3c2=O)c1	none
Cc1ccc(NC(=O)[C@@H]2CCCN2S(=O)(=O)c2ccc(Cl)cc2)cc1	OX1R antag-2 48 (no result: GPR7 antag)
COc1cc2c(cc1NC(=O)COc1ccccc1OC)oc1ccccc12	none
CCn1nnc(NC(=O)c2ccc([N+](=O)[O-])o2)n1	OX1R antag-2 68.5
O=C(COc1ccc(-n2cnnn2)cc1)Nc1ccc(F)c(F)c1F	CHO parental Ca 30 (no result: GPR7 antag)
CCN(CCNC(=O)C1CCN(Cc2nc(-c3ccc(Cl)cc3)oc2C)CC1)c1ccccc1	GPR7 antag 53.2
CN1CCN(c2ccccc2NC(=O)c2cccc(OCc3ccccc3)c2)CC1	GPR7 antag 17.8
O=c1c2ccccc2ncn1-c1ccc([N+](=O)[O-])cc1[N+](=O)[O-]	OX1R antag-2 58
O=C(NC1CCN(Cc2ccccc2)CC1)C(NS(=O)(=O)c1cccc2nsnc12)c1ccccc1 (stereo unspecified)	none
NCCc1nnc(SCc2ccc(F)cc2)o1	none
O=C(COC(=O)c1ccc(Br)o1)NC1CCCCC1	none
Cc1cc(C(=O)O)ccc1-c1ccc(/C=C2\NC(=O)N(Cc3ccc(F)cc3)C2=O)o1	none
O=C(COc1ncnc2ccccc12)Nc1ccc(Cl)c([N+](=O)[O-])c1	none
O=S(=O)(c1ccccc1)N1CCC(O)(CSc2ccc(Cl)cc2)CC1	OX1R antag-1 46, CHO parental Ca 62
CC(=O)Nc1ccc(NC(=O)C2CCCCN2S(=O)(=O)c2ccc(C(C)(C)C)cc2)cc1 (stereo unspecified)	TAAR1 antagonist 55
O=C(C1CCCN(S(=O)(=O)c2cccc3cccnc23)C1)N1CCc2ccccc21 (stereo unspecified)	OX1R antag-2 70.3
CCc1nc2ccccc2n1CC(=O)N1CCN(Cc2ccccc2)CC1	none
O=C(NCC1COc2ccccc2O1)C1CCCN(S(=O)(=O)c2cccc3cccnc23)C1 (stereo unspecified)	OX1R antag-2 55.8
COc1ccc(CN2C(=O)[C@H]3Cc4c([nH]c5ccccc45)C(C)(C)N3C2=O)cc1	TAAR1 antagonist 56.0 (no result: GPR7 antag)
